Measurements reported in ChEMBL document CHEMBL4513216, “Probing the Open Global Health Chemical Diversity Library for Multistage-Active Starting Points for Next-Generation Antimalarials” (ACS Infect Dis, 2020).

Assay: Toxicity liver stage against HepG2, at 10uM
Format: cell-based
Set-up: test concentration 10 uM, cell line HepG2-A16-CD81EGFP
Settings: human, HepG2-A16-CD81EGFP cells; read-out: INHIBITION
Method in brief: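 Uninfected HepG2-A16-CD81EGFP cells, 3 × 10^3 per well, 1536-well, plated on prespotted compound at 10 μM final, parasite-free screening media added to match infected plates; puromycin 10 μM positive, DMSO 0.5% negative; run in parallel with 48 h PbLuc assay at 37 °C, 5% CO2; viability by CellTiter-Glo luminescence, normalized to controls.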

SMILES | cytotoxicity at 10 µM
Cc1cccc(OC2CCN(C(=O)NCc3cc[nH]n3)CC2)c1C | 7.41%
Cc1nc(NC(=O)c2c(-n3cnnn3)sc3c2CCC3)sc1C | 5.95%
CCCSc1nn(CCN(C)C)c2nc3sc(C)c(CC)c3c(=O)n12 | 16.4%
CC(C)n1ncc2c1NC(=O)CC21C(=O)Nc2cc(Cl)cc(Cl)c21 (stereo not drawn) | 19.1%
Nc1nc2c(c(NC(=O)Nc3cccc(Cl)c3)n1)CCCC2 | -2.8%
O=S(=O)(c1ccc(Cl)s1)N1CCN(Cc2nc(-c3ccco3)cs2)CC1 | 47.6%
CCc1cnc(N2CC[C@@H]3CN(C(=O)c4ccco4)CCO[C@@H]3C2)nc1 | 9.22%
CC(C)CNc1nc2c(cc1C(=O)NCC1CC1)CCNCC2 | -2.79%
CCS(=O)(=O)N1CCc2ccc(NC(=O)Nc3cccc(SC)c3)cc21 | 37.7%
Cc1cc(C)n(C2=NC(NCCC(C)C)c3c(sc4c3CCCC4)N2)n1 (stereo not drawn) | 25%
CCc1ccc(-c2cc(C(F)(F)F)nc(N3CCC(N)CC3)n2)cc1 | 91.5%
Cc1nn(C)c2c(=O)n(C(C)C)c(NCCc3ccccc3)nc12 | 65.3%
CC(C)Nc1cc(-c2c[nH]nc2C2CCN(C(=O)C3CC3)C2)ccn1 (stereo not drawn) | 85%
COc1ccc(CC(=O)NC(C)c2nc3cccnc3n2C(C)C)cc1 (stereo not drawn) | -11.7%
Cc1ncc(CN2CCOC(c3ccc(-c4ccccc4F)cn3)C2)s1 (stereo not drawn) | -35.7%
CN(C)C(=O)C1CN(Cc2ccccn2)CCN(S(C)(=O)=O)C1 (stereo not drawn) | 26.9%
Cc1cc(-c2cnc(NCc3ccncc3)nc2C(C)C)on1 | 59.7%
CC(C)NC(=O)c1cc(-c2ccc(S(C)(=O)=O)cc2)c2cnn(C)c2n1 | 8.3%
O=c1c(Cc2ccc(Cl)cc2Cl)c(O)ccn1CC1CC1 | 13.6%
CCN1CCC(NC(=O)CNC(C)Cn2cccn2)CC1 (stereo not drawn) | 9.19%
Cc1ccccc1CNc1ccc(S(N)(=O)=O)c(C(F)(F)F)c1 | 22.2%
CCOCCOC(C)C(=O)Nc1nccn1Cc1ccccc1 (stereo not drawn) | 3.94%

SMILES | cytotoxicity at 10 µM
COCc1ccccc1NCc1csc(NC(C)=O)n1 | -1.36%
O=C(NCC(=O)N1CCN(c2ccccc2)CC1)c1sccc1C1CC1 | -151%
CCC(C)c1csc(NC(=O)Cc2csc(-c3nnc[nH]3)n2)n1 (stereo not drawn) | -29.6%
COCC1CN(c2ccc(C#N)c(Cl)c2)CCO1 (stereo not drawn) | 4.86%
CCOc1ccc(-c2nc(CN(C)Cc3c(C)noc3C)cs2)cc1 | 38.6%
Cc1nc(C)c(CNC(=O)N2CCN(c3ccc(Cl)cn3)CC2)s1 | 55.8%
COc1c(Cl)cccc1NCc1csc(NC(C)=O)n1 | 57.8%
COC(=O)CSCc1noc(-c2ccc(C)cc2)n1 | 4.13%
CC(C)N(C)C(=O)c1ccc(CNc2ccncc2Cl)cc1 | 55.8%
CCc1ncc(C(=O)NCCNc2ncnc3sccc23)s1 | 49.6%
O=C(NCC1(O)CCSC1)c1ccoc1 (stereo not drawn) | -12.7%
CCN(CC1CN(Cc2nc(C3CC3)no2)CCO1)c1cccnn1 (stereo not drawn) | 14.9%
c1cc(CNCc2ccnc(N3CCCC3)c2)c2c(c1)OCCCO2 | 26.6%
O=C(CSc1nncs1)N1CCN(Cc2ccc(Cl)cc2)CC1 | 21.9%
CCc1noc(C(C)N(C)CC(=O)Nc2ccc(Cl)c(C(F)(F)F)c2)n1 (stereo not drawn) | 50.1%
NC(=O)c1ccc(N2CCCCC2)c(NC(=O)c2ccc(F)cc2F)c1 | -0.0472%
CCc1nc(CN2CCCN(c3ncnc4ccsc34)CC2)no1 | 64.5%
Cc1nc(CN2CCN(c3ncnc4ccccc34)CC2)no1 | 61.5%
CC(C)(C)OC(=O)N1CCCc2ccc(NCc3cc[nH]c3)cc21 | 34.1%
COc1ccccc1CN(C)C(=O)CN1CC(n2nc(C)cc2C)C1 | 21.3%
CCCc1n[nH]c(C2CN(C(=O)CCCn3ccnc3C)CCO2)n1 (stereo not drawn) | 6.03%
N#Cc1cnc2ccccc2c1N1CCN(C(=O)C2CCC2)CC1 | -2.3%

SMILES | cytotoxicity at 10 µM
CN(CCN1CCCC1=O)S(=O)(=O)CC1CCCC1 | 10.4%
CC1(C)CN=C(N2CCN(CCCN3CCOCC3)CC2)S1 | -17.6%
CN(CCc1cccc2ccccc12)Cc1nc(N)nc(N(C)C)n1 | 4.19%
CN1CCN(C2CCN(c3ccnc(-c4ccccc4)n3)CC2)C1=O | 59.7%
c1nc(NCC2(N3CCOCC3)CCSC2)c2sccc2n1 (stereo not drawn) | 59.7%
O=S1(=O)CCN2C(=N1)Oc1ccc(S(=O)(=O)N3CCCC3)cc12 | 18.2%
CS(=O)(=O)c1cccc(C(=O)NCC2(c3ccccc3)CC2)c1 | 1.47%
Cc1ccc(-c2nc(CN(Cc3cccs3)C3CCS(=O)(=O)C3)cs2)o1 (stereo not drawn) | 11.4%
CC(C)CN1CCC(NC(C)c2ccccc2-n2cccn2)CC1 (stereo not drawn) | 1.06%
O=C(CN1CCCC(c2ccn[nH]2)C1)Nc1nc2c(s1)CCCC2 (stereo not drawn) | -43.3%
NC(=O)c1ccc(N2CCCCC2)c(NC(=O)c2cc(Br)ccc2F)c1 | -12.9%
COc1cc(CN(C)C(=O)Cc2c(C)nn(C)c2C)ccc1OC(F)F | 39.2%
CC(C)NC(=O)C1CN(C(=O)N(C)C)CC12CCOCC2 (stereo not drawn) | -110%
O=C(Nc1ccccc1)N1CCc2nc(C(=O)N3CCCC3)sc2CC1 | 11.3%
CN(C)C(=O)CN1CCC2(COCc3cnc(-c4ccccc4)nc32)C1 (stereo not drawn) | -96.7%
COc1cc(N2CC[C@@H](O)[C@@H]2Cc2ccccc2)ncn1 | -52.1%
O=C1O[C@@H]2CN(c3ccccn3)C[C@@H]2N1CCCc1ccc(F)cc1 | -2.88%
FC(F)(F)c1cccc(OC2CCN(Cc3c[nH]cn3)CC2)c1 | -47.8%
Cc1ccc(Sc2ccc(CN3CCC4(CCCNC4=O)C3)o2)cc1 (stereo not drawn) | -3.68%
CCC(NC(=O)c1cc(CC(C)C)nn1C)c1cccc(C)n1 (stereo not drawn) | -116%
Clc1ccccc1C1(c2ccnc(C3CCCC3)n2)CCNCC1 | 18.2%
CNc1ccnc(N(C)Cc2cc(-c3cccs3)n[nH]2)n1 | -4.57%

SMILES | cytotoxicity at 10 µM
COc1ccnc(CN2CCCC(CCc3ccc(F)cc3)C2)c1OC (stereo not drawn) | 50.4%
CCc1nc2c(N3CCC4(CC3)CC(=O)N(CC(C)C)C4)ncnc2o1 | 16.2%
Cc1nc(C2CCN(C)CC2)cc(N2CCOc3ccc(Cl)cc3C2)n1 | -5.12%
CCOc1ccc2[nH]c(=O)c(CN3CCN(S(N)(=O)=O)CC3)cc2c1 | -6.39%
Cc1cccnc1NCCNC(=O)c1cnc(-c2ccccn2)nc1O | 26.4%
CCCNC(=O)c1ccc(S(=O)(=O)NCC2(COC)CCCC2)cc1 | -31.2%
CC(C)c1cc(C(=O)NCCc2nc3c(s2)CCC3)n(C)n1 | 54.2%
CCc1nc2c(NCC3COc4ccccc4C3)ncnc2o1 (stereo not drawn) | 10.5%
COc1ccccc1OC1CN(C(=O)c2c(C)nc3ccc(C)cn23)C1 | -0.376%
Cc1cc(C(=O)NC2CCCc3c2cnn3-c2cccc(C)c2C)[nH]n1 (stereo not drawn) | 51.4%
Cc1cc(CN(C)CC2CCCN(CCc3ccc(Cl)cc3)C2)[nH]n1 (stereo not drawn) | -12.5%
C=Cc1ccc(CN2C(=O)C3(CCNCC3)Nc3ccccc32)cc1 | 3.39%
Cc1nc(C(=O)N2CCN(c3ccc(Cl)c(Cl)c3)CC2)cs1 | 2.35%
Cc1cccc2cc(CO)c(N3Cc4cnc(C(C)(C)C)nc4C3)nc12 | 10.6%
CC(C)(C)n1ncc2c1NC(=O)CC2c1cccc(F)c1 (stereo not drawn) | -8.81%
Cc1ccc(-c2noc(CN3CCC(N4CCNC4=O)CC3)n2)cc1 | 31%
Cc1ccc(-c2noc(CN3CC(n4cc(C)cn4)C3)n2)cc1 | -3.86%
Cc1noc(NC(=O)c2cccc(Br)c2)n1 | -5.3%
CCCC1CCCN(Cc2csc(-c3ncccn3)n2)CC1 (stereo not drawn) | 13.6%
Cn1ncc(NCc2cccc(OCC(F)(F)F)c2)c(Cl)c1=O | 22.1%
COc1c(CNCc2ccnc(N3CCCCC3)c2)c(C)nn1C | 10.1%
CC1CN(CC2CCCCC2)CCN1c1ccc2nncn2n1 (stereo not drawn) | 13.8%

SMILES | cytotoxicity at 10 µM
Cc1nccn1CCCn1cncc1-c1ccc2c(c1)CCC(C)N2C (stereo not drawn) | -4.98%
Cc1ccc(CN(CCCn2ccnc2)Cc2cc(F)ccc2F)s1 | -13.2%
Clc1cccc(N[C@H]2CCCN[C@H]2Cc2ccccc2)c1 | 89.4%
COc1ccc(-c2ccc(C3CNCCO3)nc2)cc1 (stereo not drawn) | -8.88%
O=C(N1CCOCC1)[C@@]12CCO[C@@H]1CCN(Cc1cccc(F)c1)C2 | 10.8%
CCS(=O)(=O)N1C[C@@H]2CN(Cc3cccs3)CCO[C@@H]2C1 | -138%
CN(C)C(=O)c1n[nH]c2c1CN(Cc1nccs1)CC2 | -150%
Fc1cccc(O[C@@H]2C[C@H]3CN(Cc4ccncc4)CCN3C2)c1 | -143%
O=c1ccc2c(n1CC1CC1)CCC(NCc1cccs1)C2 (stereo not drawn) | -111%
Cc1nccc(NCc2cncc3c2CCN(CC2CCOC2)C3)n1 (stereo not drawn) | -41.5%
CCCS(=O)(=O)N1CCC2(CC1)CN(CC1CCOC1)c1ccccc12 (stereo not drawn) | -101%
O=C(c1ccco1)N1C[C@@H]2CCN(c3cccnc3)C[C@@H]2C1 | -68.3%
COCCN1CCC2(CC1)CC(N1CCOCC1)c1cc(C)ccc12 (stereo not drawn) | -106%
O=C(NCc1cccnc1)[C@@H]1CC[C@@H]2[C@@H](CCN2c2ncccn2)O1 | -68%
Cc1ccc(N2CCO[C@H]3CN(Cc4cccs4)C[C@H]32)nn1 | -75.6%
Cc1noc([C@H]2C[C@H]3OCC[C@H]3N(C3CCC3)C2)n1 | -129%
Cc1ccc(N2CCC3(CN(Cc4ccncc4)CCC3(F)F)C2)nn1 (stereo not drawn) | 28.6%
O=C(O)c1c(-c2cncnc2)ncc2c1CCN(Cc1cccnc1)C2 | 10.6%
c1ccc(-c2cc(CN3C[C@H]4CC[C@@H](C3)N(CC3CCC3)C4)on2)cc1 | 3.27%
COc1ccc(NS(=O)(=O)C=c2[nH]c(=O)n3cccc3c2=O)cc1Cl | -1.47%
